# Source: ChEMBL document CHEMBL3124823, “1,2,3-Triazole-containing derivatives of rupestonic acid: click-chemical synthesis and antiviral activities against influenza viruses” (Eur J Med Chem, 2014)
# Tests used:
# [1] = Cytotoxicity against MDCK cells after 48 hrs; assay type: cell-based, Canis lupus familiaris; conditions: dog, read-out: TC50
# Method in brief: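 MDCK cells seeded at 25000 per well and cultured 24 h at 37 °C, 5% CO2. Threefold dilutions were added to the monolayer and culture continued 48 h. Cytopathic changes were recorded by observation, and TC50 was calculated by the Reed & Muench method.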
# Influenza A virus [2] = experiment: Antiviral activity against Influenza A virus (A/FM/1/1947(H1N1)) infected in MDCK cells assessed as inhibition of virus-induced cytopathicity after 40 hrs; assay type: functional, organism-based; conditions: A/Fort Monmouth/1/1947(H1N1)
# Method in brief: (§1)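 CPE reduction in MDCK cells: cells grown 24 h at 37 °C, 5% CO2, then infected and held 2 h at 37 °C before the inoculum was removed. Threefold serial drug dilutions (8 levels from 20 mg/mL DMSO stocks) were added and incubated 40 h at 37 °C. CPE inhibition was scored against cell and virus controls to give IC50. Ribavirin and oseltamivir were the controls.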
# Influenza B virus [3] = experiment: Antiviral activity against Influenza B virus jifang/13/97 infected in MDCK cells assessed as inhibition of virus-induced cytopathicity after 40 hrs; assay type: functional, organism-based; conditions: jifang/13/97, MDCK; method in brief: as §1
# Influenza A virus [4] = experiment: Antiviral activity against Influenza A virus A/hanfang/359/95(H3N2) infected in MDCK cells assessed as inhibition of virus-induced cytopathicity after 40 hrs; assay type: functional, organism-based; method in brief: as §1
# [5] = Selectivity index, ratio of TC50 for MDCK cells to IC50 for Influenza B virus jifang/13/97; assay type: toxicity, cell-based; conditions: dog, read-out: Selectivity Index
# Method in brief: (§2)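 Selectivity index = TC50 (MDCK, 48 h visual cytotoxicity) / IC50 from the 40 h CPE-inhibition assay for the given strain.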
# [6] = Selectivity index, ratio of TC50 for MDCK cells to IC50 for Influenza A virus (A/FM/1/1947(H1N1)); assay type: toxicity, cell-based; conditions: dog, read-out: Selectivity Index; method in brief: as §2
# [7] = Selectivity index, ratio of TC50 for MDCK cells to IC50 for Influenza A virus (A/Tianjinjinnan/15/2009/H1N1); assay type: toxicity, cell-based; conditions: dog, read-out: Selectivity Index; method in brief: as §2
# [8] = Selectivity index, ratio of TC50 for MDCK cells to IC50 for Influenza A virus A/hanfang/359/95(H3N2); assay type: toxicity, cell-based; conditions: dog, read-out: Selectivity Index; method in brief: as §2
# Influenza B virus [9] = experiment: Ratio of ribavirin IC50 to compound IC50 for Influenza B virus jifang/13/97 infected in MDCK cells; assay type: functional
Compound,CC50 at 48 h [1] [mg/L],IC50 (Influenza A virus [2]) [mg/L],IC50 (Influenza B virus [3]) [mg/L],IC50 (Influenza A virus [4]) [mg/L],selectivity ratio [5],selectivity ratio [6],selectivity ratio [7],selectivity ratio [8],Ratio IC50 (Influenza B virus [9])
C=C(C(=O)OCc1cn(Cc2cccc(Cl)c2)nn1)[C@@H]1CC[C@H](C)[C@@H]2CC(=O)C(C)=C2C1,139,≥ 66.7,66.7,> 66.7,2.1,,,,
C=C(C(=O)OCc1cn(Cc2ccc(Cl)cc2)nn1)[C@@H]1CC[C@H](C)[C@@H]2CC(=O)C(C)=C2C1,66.7,> 22.2,12.8,> 22.2,5.2,,,,
C=C(C(=O)OCc1cn(Cc2cccc(F)c2)nn1)[C@@H]1CC[C@H](C)[C@@H]2CC(=O)C(C)=C2C1,96.2,> 22.2,≥ 22.2,> 22.2,≥ 4.3,,,,
C=C(C(=O)OCc1cn(Cc2ccc(F)cc2)nn1)[C@@H]1CC[C@H](C)[C@@H]2CC(=O)C(C)=C2C1,66.7,> 22.2,8.98,> 22.2,9.1,,,,
C=C(C(=O)OCc1cn(Cc2ccc(Cl)c(Cl)c2)nn1)[C@@H]1CC[C@H](C)[C@@H]2CC(=O)C(C)=C2C1,22.2,> 7.41,> 7.41,> 7.41,,,,,
C=C(C(=O)OCc1cn(C2CCCCC2)nn1)[C@@H]1CC[C@H](C)[C@@H]2CC(=O)C(C)=C2C1,115,66.7,18.5,≥ 66.7,6.5,1.73,1.98,≥ 1.73,
C=C(C(=O)NCc1cn(Cc2ccccc2C)nn1)[C@@H]1CC[C@H](C)[C@@H]2CC(=O)C(C)=C2C1,66.7,> 22.2,15,> 22.2,4.55,,,,
C=C(C(=O)NCc1cn(Cc2cccc(C)c2)nn1)[C@@H]1CC[C@H](C)[C@@H]2CC(=O)C(C)=C2C1,66.7,> 22.2,11.8,> 22.2,5.7,,,,
C=C(C(=O)NCc1cn(Cc2ccc(C)cc2)nn1)[C@@H]1CC[C@H](C)[C@@H]2CC(=O)C(C)=C2C1,96.2,17.5,11.8,> 22.2,8.25,5.91,,,
C=C(C(=O)NCc1cn(Cc2ccccc2)nn1)[C@@H]1CC[C@H](C)[C@@H]2CC(=O)C(C)=C2C1,96.2,17.2,11.3,> 22.2,12.2,5.58,,,
C=C(C(=O)NCc1cn(Cc2cccc(OC)c2)nn1)[C@@H]1CC[C@H](C)[C@@H]2CC(=O)C(C)=C2C1,66.7,12.8,19.7,> 22.2,3.45,5.2,,,
C=C(C(=O)NCc1cn(Cc2ccc(OC)cc2)nn1)[C@@H]1CC[C@H](C)[C@@H]2CC(=O)C(C)=C2C1,96.2,14,11.8,> 22.2,8.25,10.5,,,
C=C(C(=O)NCc1cn(Cc2cccc(Cl)c2)nn1)[C@@H]1CC[C@H](C)[C@@H]2CC(=O)C(C)=C2C1,28.6,> 7.41,7.41,> 7.41,3.9,,,,>4
C=C(C(=O)NCc1cn(Cc2ccc(Cl)cc2)nn1)[C@@H]1CC[C@H](C)[C@@H]2CC(=O)C(C)=C2C1,17.2,> 2.47,2.09,> 2.47,8.55,,,,>4
C=C(C(=O)NCc1cn(Cc2ccccc2F)nn1)[C@@H]1CC[C@H](C)[C@@H]2CC(=O)C(C)=C2C1,116,> 66.7,> 66.7,> 66.7,,,,,
C=C(C(=O)NCc1cn(Cc2cccc(F)c2)nn1)[C@@H]1CC[C@H](C)[C@@H]2CC(=O)C(C)=C2C1,66.7,> 22.2,4.71,> 22.2,14.3,,,,>4
C=C(C(=O)NCc1cn(C2C=CCCC2)nn1)[C@@H]1CC[C@H](C)[C@@H]2CC(=O)C(C)=C2C1 (stereo partly drawn),96.2,9.75,13.4,> 22.2,7.85,9.86,4.96,,
C=C(C(=O)NCc1cn(C2CCCCC2)nn1)[C@@H]1CC[C@H](C)[C@@H]2CC(=O)C(C)=C2C1,38.5,> 7.41,19.7,> 7.41,1.95,,1.73,,
C=C(C(=O)OCc1cn(Cc2ccccc2C)nn1)[C@@H]1CC[C@H](C)[C@@H]2CC(=O)C(C)=C2C1,46.2,> 22.2,18.8,> 22.2,2.55,,,,
C=C(C(=O)OCc1cn(Cc2cccc(C)c2)nn1)[C@@H]1CC[C@H](C)[C@@H]2CC(=O)C(C)=C2C1,38.5,12.3,≥ 9.54,> 22.2,≥ 4,3.76,1.98,,
C=C(C(=O)OCc1cn(Cc2ccc(C)cc2)nn1)[C@@H]1CC[C@H](C)[C@@H]2CC(=O)C(C)=C2C1,96.2,> 22.2,≥ 22.2,> 22.2,≥ 4.32,,,,
C=C(C(=O)OCc1cn(Cc2ccccc2)nn1)[C@@H]1CC[C@H](C)[C@@H]2CC(=O)C(C)=C2C1,28.6,> 7.41,≥ 7.41,> 7.41,≥ 3.9,,,,
C=C(C(=O)OCc1cn(Cc2cccc(OC)c2)nn1)[C@@H]1CC[C@H](C)[C@@H]2CC(=O)C(C)=C2C1,96.2,> 22.2,> 22.2,> 22.2,,,,,
C=C(C(=O)OCc1cn(Cc2ccc(OC)cc2)nn1)[C@@H]1CC[C@H](C)[C@@H]2CC(=O)C(C)=C2C1,46.2,19.7,≥ 22.2,> 22.2,≥ 2.1,2.68,2.08,,
C=C(C(=O)OCc1cn(Cc2ccccc2Cl)nn1)[C@@H]1CC[C@H](C)[C@@H]2CC(=O)C(C)=C2C1,115,> 66.7,14.8,40.2,10.4,,1.98,3.31,
CCOC(=O)C1=C[C@@H](OC(CC)CC)[C@H](NC(C)=O)[C@@H](N)C1 [OSELTAMIVIR],1260,2.81,,1,,448,,1240,
C=C(C(=O)O)[C@@H]1CC[C@H](C)[C@@H]2CC(=O)C(C)=C2C1 [PECHUELOIC ACID],248,4650,181,,> 4030,> 111,> 1340,25.8,
